Experiment [1] addresses Norepinephrine transporter (Rattus norvegicus, UniProt Q9WTR4). The experiment can be described thus: Inhibition of uptake of tritiated norepinephrine (NE) into rat brain synaptosomes. The format is functional, subcellular.
The target of experiment [2] is Sodium-dependent serotonin transporter (Rattus norvegicus, UniProt P31652). Briefly: Inhibition of uptake of [14C]-labelled serotonin (5-HT) into rat brain synaptosomes.
Experiment [3] has as its system Mus musculus. Briefly: In vivo antagonism of reserpine-induced hypothermia in the mice. The experiment is classed as functional. The following applies: for minimal effective dose: Mus musculus, read-out: MED. The method in brief: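 Male mice pretreated 18 h earlier with reserpine 5.0 mg/kg sc; compounds in 0.25% Tween 80 in water given ip or po at 1, 3, 10, 30, 100 mg/kg. Rectal temperature read at 1, 2, 3 h post-dose; MED for reversing hypothermia from two-way ANOVA with Dunnett's comparison to control.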

Experiment [4] relates to Rattus norvegicus. Briefly: (§1) In vivo antagonism of histamine-induced ACTH release in the rat at 10 mg/kg (ip). The format is functional. The method in brief:
(§2)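 Male Sprague–Dawley rats (200–300 g) given compound in saline ip 1 h before saline or histamine (5 mg/kg ip); decapitated 10 min later, trunk blood serum assayed for ACTH by radioimmunoassay (pg/mL). Two-way ANOVA with Dunnett's and Student–Neuman–Keuls tests; value is % decrease of histamine-stimulated ACTH.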

Experiment [5] deals with Rattus norvegicus. Briefly: In vivo noradrenergic responsiveness in the rat pineal gland at 10 mg/kg (ip) (chronic treatment); No significant effect. The format is functional, organism-based. Further details: dose 10 mg/kg. A digest of the protocol: (§3)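 Male Sprague–Dawley rats kept in continuous light, dosed ip twice daily for 5 days (nine injections). 1 h after last dose, isoproterenol 2 μmol/kg in 0.1% ascorbic acid (controls: vehicle); pineal removed 2.5 min later, perchloric acid extract assayed for cAMP by 125I radioimmunoassay. Expressed as % change from control isoproterenol-stimulated pmol cAMP/pineal.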

The subject of experiment [6] is Rattus norvegicus. Briefly: In vivo noradrenergic responsiveness in the rat pineal gland at 10 mg/kg (ip) (single treatment); No significant effect. Details: dose 10 mg/kg. The experiment is classed as functional, organism-based.
The target in experiment [7] is T1, Serotonin 2 (5-HT2) receptor (Rattus norvegicus) (UniProt P30994+P08909+P14842).
T1 sequence (P08909 whole entry, looked up): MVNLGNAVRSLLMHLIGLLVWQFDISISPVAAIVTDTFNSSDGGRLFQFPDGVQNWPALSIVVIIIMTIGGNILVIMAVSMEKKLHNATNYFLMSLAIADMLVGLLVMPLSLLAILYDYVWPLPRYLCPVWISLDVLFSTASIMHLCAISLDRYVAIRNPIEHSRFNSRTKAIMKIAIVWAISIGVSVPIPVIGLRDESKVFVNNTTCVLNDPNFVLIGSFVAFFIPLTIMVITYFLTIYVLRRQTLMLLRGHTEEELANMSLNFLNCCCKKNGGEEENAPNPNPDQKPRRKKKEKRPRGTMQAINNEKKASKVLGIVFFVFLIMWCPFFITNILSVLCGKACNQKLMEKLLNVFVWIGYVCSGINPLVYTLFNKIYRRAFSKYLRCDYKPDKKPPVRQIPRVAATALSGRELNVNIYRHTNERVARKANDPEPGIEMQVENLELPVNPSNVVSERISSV
T1 sequence (P14842 whole entry, looked up): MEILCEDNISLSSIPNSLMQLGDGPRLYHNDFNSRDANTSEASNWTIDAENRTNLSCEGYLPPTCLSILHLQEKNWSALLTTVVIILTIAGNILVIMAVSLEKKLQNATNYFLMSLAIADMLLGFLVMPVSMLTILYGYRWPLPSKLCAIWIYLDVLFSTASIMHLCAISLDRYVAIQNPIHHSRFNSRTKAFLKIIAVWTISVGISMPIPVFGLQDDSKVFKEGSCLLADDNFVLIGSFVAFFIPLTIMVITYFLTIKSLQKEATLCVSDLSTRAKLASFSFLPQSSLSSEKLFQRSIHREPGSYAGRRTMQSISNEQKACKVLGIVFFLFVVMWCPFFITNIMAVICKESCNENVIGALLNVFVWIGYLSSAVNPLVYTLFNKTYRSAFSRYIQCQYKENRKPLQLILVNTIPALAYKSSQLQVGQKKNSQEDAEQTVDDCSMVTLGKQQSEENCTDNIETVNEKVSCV
T1 sequence (P30994 whole entry, looked up): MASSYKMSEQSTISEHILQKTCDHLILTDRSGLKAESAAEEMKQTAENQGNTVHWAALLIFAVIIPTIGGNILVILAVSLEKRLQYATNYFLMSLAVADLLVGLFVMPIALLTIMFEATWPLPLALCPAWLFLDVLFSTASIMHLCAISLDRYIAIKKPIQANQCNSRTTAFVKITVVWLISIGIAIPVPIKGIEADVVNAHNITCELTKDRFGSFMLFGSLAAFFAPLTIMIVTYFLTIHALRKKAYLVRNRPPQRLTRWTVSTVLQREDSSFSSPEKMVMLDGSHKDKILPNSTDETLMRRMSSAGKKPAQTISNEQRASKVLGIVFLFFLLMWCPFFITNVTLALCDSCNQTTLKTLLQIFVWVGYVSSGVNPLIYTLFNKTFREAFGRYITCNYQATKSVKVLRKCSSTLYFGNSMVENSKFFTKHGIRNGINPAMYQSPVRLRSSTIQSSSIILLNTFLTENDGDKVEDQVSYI
Experiment [8] concerns the target T1, Serotonin 2 (5-HT2) receptor (Rattus norvegicus). The source holds these as a separate data set.
Experiment [9] concerns the target T2, Adrenergic receptor beta (Rattus norvegicus) (UniProt P18090+P10608+P26255).
For experiment [10], the target named is T2, Adrenergic receptor beta (Rattus norvegicus). This is another data set of the same source.
The subject of experiment [11] is Rattus norvegicus. The experiment can be described thus: In vivo noradrenergic responsiveness in the rat pineal gland at 10 mg/kg (ip) (single treatment). The experiment is classed as functional. A digest of the protocol: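 Male Sprague–Dawley rats kept in continuous light, given saline twice daily for 5 days, then a single 10 or 30 mg/kg ip dose on day 5. 1 h later, isoproterenol 2 μmol/kg in 0.1% ascorbic acid (or vehicle). Pineal removed 2.5 min after, perchloric acid extract, cAMP by radioimmunoassay; % change versus isoproterenol-stimulated controls.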

Experiment [12] relates to Rattus norvegicus. The experiment can be described thus: (§4) In vivo noradrenergic responsiveness in the rat pineal gland at 10 mg/kg (ip) (chronic treatment). The experiment is classed as functional. The method in brief:
as §3

For experiment [13], the system named is Rattus norvegicus. The experiment is described as §1. The experiment is classed as functional. A digest of the protocol: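 Male Sprague–Dawley rats (200–300 g), 10 mg/kg in saline ip, 1 h before saline or histamine (5 mg/kg ip). Decapitated 10 min later; trunk-blood serum frozen at -60 °C, ACTH measured by radioimmunoassay (pg/mL). Two-way ANOVA with Dunnett's and Student–Neuman–Keuls tests; expressed as % decrease.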
The source holds these as a separate data set.

Experiment [14] concerns Rattus norvegicus. Described as §4. The experiment is classed as functional. A digest of the protocol:
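Male Sprague–Dawley rats under continuous light, injected ip twice daily for 5 days (nine injections) with 10 or 30 mg/kg. 1 h after last dose, isoproterenol 2 μmol/kg in 0.1% ascorbic acid (or vehicle). Pineal removed 2.5 min later, perchloric acid extract, cAMP by 125I radioimmunoassay; % change versus isoproterenol-stimulated controls.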
This is another data set of the same source.

In experiment [15] the test system is Rattus norvegicus. The experiment can be described thus: In vivo antagonism of histamine-induced ACTH release in the rodents at 10 mg/kg (ip); No significant effect. The experiment is classed as functional, organism-based. Details: dose 10 mg/kg. A digest of the protocol:
as §2

Active and inactive are the calls of the source. No cut-off for these calls is given here.

Norepinephrine transporter, sequence (Q9WTR4 whole entry): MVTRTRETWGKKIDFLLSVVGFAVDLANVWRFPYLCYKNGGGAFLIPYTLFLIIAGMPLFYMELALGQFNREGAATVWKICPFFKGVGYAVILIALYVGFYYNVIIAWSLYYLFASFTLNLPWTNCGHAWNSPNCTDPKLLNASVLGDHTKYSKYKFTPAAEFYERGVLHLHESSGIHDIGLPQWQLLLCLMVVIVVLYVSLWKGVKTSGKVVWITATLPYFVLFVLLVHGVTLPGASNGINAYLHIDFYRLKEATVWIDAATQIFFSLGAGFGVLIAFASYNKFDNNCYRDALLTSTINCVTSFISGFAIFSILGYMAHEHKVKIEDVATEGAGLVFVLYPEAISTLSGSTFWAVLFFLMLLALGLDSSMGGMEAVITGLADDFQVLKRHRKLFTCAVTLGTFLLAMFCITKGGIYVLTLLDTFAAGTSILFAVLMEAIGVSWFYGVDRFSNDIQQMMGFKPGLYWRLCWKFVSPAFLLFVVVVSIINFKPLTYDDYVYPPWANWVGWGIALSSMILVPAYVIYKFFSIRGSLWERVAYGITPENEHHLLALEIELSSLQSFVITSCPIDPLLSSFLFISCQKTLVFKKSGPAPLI
Sodium-dependent serotonin transporter, sequence (P31652 whole entry): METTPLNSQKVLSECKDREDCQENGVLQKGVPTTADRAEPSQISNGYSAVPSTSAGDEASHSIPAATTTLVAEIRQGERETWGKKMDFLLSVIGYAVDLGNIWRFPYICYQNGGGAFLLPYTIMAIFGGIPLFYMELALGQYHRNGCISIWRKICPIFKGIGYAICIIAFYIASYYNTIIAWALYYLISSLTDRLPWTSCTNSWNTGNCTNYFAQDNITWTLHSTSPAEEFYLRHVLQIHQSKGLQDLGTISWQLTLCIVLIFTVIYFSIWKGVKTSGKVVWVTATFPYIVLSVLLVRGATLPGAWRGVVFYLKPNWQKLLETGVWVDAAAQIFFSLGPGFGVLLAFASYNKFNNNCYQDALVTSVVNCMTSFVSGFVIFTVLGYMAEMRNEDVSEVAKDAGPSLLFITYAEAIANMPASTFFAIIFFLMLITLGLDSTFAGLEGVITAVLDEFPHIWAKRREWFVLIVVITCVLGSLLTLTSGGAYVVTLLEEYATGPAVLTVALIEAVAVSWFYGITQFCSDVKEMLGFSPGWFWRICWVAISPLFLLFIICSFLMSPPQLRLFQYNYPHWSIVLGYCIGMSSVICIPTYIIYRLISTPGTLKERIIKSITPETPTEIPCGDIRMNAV

As for `COc1ccc(C(CN(C)C)C2(O)CCCC2)cc1` (centres undefined), the figures for the IC50 in experiment [1] and in experiment [2] were 5800 nM and 400 nM, respectively.
For `Cc1ccc(C(CN(C)C)C2(O)CCCCC2)cc1` (centres undefined), the IC50 came out at 530 nM in experiment [1] and 1540 nM in experiment [2].
The like results for `COc1cccc(C(CN(C)C)C2(O)CCCC2)c1` (centres undefined) were, in that order, above 10000 nM and 680 nM.
In the case of `CN(C)CC(c1ccc(Br)cc1)C1(O)CCCCC1` (centres undefined), the minimal effective dose in [3] stood at 1 mg/kg. In addition, in experiment [4], the Decrease was 43%. Also, the Change entry in [5] and in experiment [6] was “inactive” each time. In addition, the half-maximal inhibitory concentration (IC50) in experiment [1] stood at 210 nM; in [2], 110 nM.
Regarding `COc1ccc(C(CN(C)C)C2(O)CCCCC2)cc1` (stereo in doubt; 4), the Binding activity in experiment [7] worked out at 77.8 fM/mg; in experiment [8], 251 fM/mg; in [9], 35 fM/mg; in experiment [10] it was 61.8 fM/mg.
As for `CN(C)CC(c1ccc(O)cc1)C1(O)CCCCC1` (centres undefined) [DESVENLAFAXINE], in [1], the IC50 was found to be 1160 nM.
As for `CN(C)CC(c1ccc(C(F)(F)F)cc1)C1(O)CCCCCC1` (centres undefined), the IC50 in [1] turned out to be 2400 nM; in [2], 500 nM.
Take `COc1ccc(C(CN(C)C)C2(O)CCCCC2)cc1Br` (centres undefined): in experiment [3], the minimal effective dose was 1 mg/kg. Also, the Decrease in [4] was 34%. The Change is reported as -65% in experiment [11] and -82% in experiment [12]. Further, the IC50 in [1] amounted to 140 nM; in [2], 200 nM.
`COc1ccc(C(CN(C)C)C2(O)CCCCC2)cc1` (stereo in doubt; 4) [VENLAFAXINE]: the MED in [3] came out at 10 mg/kg. In [4], this compound yielded a Decrease of 26%. The Change in [11] is reported as -51%; in experiment [12], -43%.
In the case of `CN(C)CC(c1cccc(C(F)(F)F)c1)C1(O)CCCCC1` (centres undefined), the figures for the IC50 in experiment [1] and in experiment [2] were 360 nM and 1440 nM, respectively.
For `CN(C)CC(c1ccc(Cl)c(Cl)c1)C1(O)CCCCC1` (centres undefined), the minimal effective dose in experiment [3] turned out to be 3 mg/kg. Moreover, in experiment [4], the Decrease is 55%. Further, the figures for the Change in [11] and in experiment [12] were -51% and -74%, respectively. The IC50 in experiment [1] came out at 70 nM.
For the compound `CN(C)CC(c1ccc(Br)cc1)C1(O)CCC1` (centres undefined), the IC50 in experiment [1] came out at 890 nM; in experiment [2] it was 580 nM.
For `CN(C)CC(c1ccc(C(F)(F)F)cc1)C1(O)CCCC1` (centres undefined), the IC50 in experiment [1] came out at 10400 nM; in experiment [2] it was 490 nM.
As to `CNCCCN1c2ccccc2CCc2ccccc21` [DESIPRAMINE], the minimal effective dose in [3] came out at 0.4 mg/kg. The Decrease in [4] was found to be 52%. In addition, the Change entry in experiment [6] is “inactive”. The Change in experiment [12] was -81%.
As to `CN(C)CC(c1cccc(Br)c1)C1(O)CCCCC1` (centres undefined), in [3], the minimal effective dose was 1 mg/kg. In addition, the Change result in experiment [5] and in experiment [6] was “inactive” throughout. Moreover, the figures for the IC50 in experiment [1] and in [2] were 110 nM and 230 nM, respectively. Also, the Decrease in [13] is recorded as 67%.
Consider `COc1ccc(C(CN(C)C)C2(O)CCCCC2)cc1` (single isomer, unassigned; (-)) [VENLAFAXINE], for which the MED in experiment [3] came out at 3 mg/kg. For the same compound, the Change in experiment [11] was -53%; in experiment [14], -51%. This compound returned a Decrease in experiment [13] (10 mg/kg) of 37%.
As to `COc1ccc(C(CN(C)C)C2(O)CCCCC2)cc1` (single isomer, unassigned; (+)) [VENLAFAXINE], the MED in experiment [3] is 30 mg/kg. The same compound registered a Decrease in experiment [13] (10 mg/kg) of 54%.
In the case of `COc1ccc(C(CN(C)C)C2(O)CCCCCC2)cc1` (centres undefined), the values for the IC50 in [1] and in experiment [2] were 2070 nM and 240 nM, respectively.
The like results for `COc1ccc(C(CN(C)C)C2(O)CCCCC2)cc1OC` (centres undefined) were, in that order, 1380 nM and 130 nM.
Consider `CN(C)CC(c1cccc(Cl)c1)C1(O)CCCCC1` (centres undefined), for which the minimal effective dose in experiment [3] turned out to be 1 mg/kg. For the same compound, the Change result in [5], in [6] and in [15] was “inactive” each time.
In the case of `CN(C)CC(c1ccc(Cl)cc1)C1(O)CCCCC1` (centres undefined), the IC50 in experiment [1] amounted to 300 nM; in experiment [2], 180 nM.
With `CNCC(c1ccc(OC)cc1)C1(O)CCCCC1` (centres undefined) [N-DESMETHYLVENLAFAXINE CHLORIDE], the IC50 in experiment [1] was determined as 4700 nM; in [2] it was 1600 nM.
The like results for `CN(C)CC(c1ccc(C(F)(F)F)cc1)C1(O)CCCCC1` (centres undefined) were, in that order, 2800 nM and 400 nM.
Consider `CN(C)CC(c1ccccc1)C1(O)CCCCC1` (centres undefined), for which 1900 nM corresponded to half-maximal inhibition in [1] (IC50).
For `COc1cccc(C(CN(C)C)C2(O)CCCCC2)c1` (centres undefined), the minimal effective dose in [3] is 3 mg/kg. The same compound yielded a Decrease in experiment [4] of 52%. Besides, the Change in experiment [11] is listed as -79%; in experiment [12], -81%. Also, the figures for the IC50 in experiment [1] and in [2] were 620 nM and 190 nM, respectively.
Take `COc1ccc(C(CN(C)C)C2(O)CCCCC2)cc1` (single isomer, unassigned; (+)): the Change entry in experiment [5] and in experiment [6] was “inactive” in each case.

Broadly, the IC50 is the midpoint of a concentration-inhibition curve. Lower therefore signals greater potency.
